Most compounds without a hit are left out; they make up all but 1.1% or so of the library.
Diaph act CS = compounds boosting diaphorase resazurin reduction – biochemical, uHTS, resorufin fluorescence, counter-screen for diaphorase-coupled primary assays, primary screen. 0.005% of 190,000 active. Diaphorase/resazurin coupled assay, 16 min; stronger effect = higher value; 1 = vehicle wells, 0 = NADH-free wells. activation factor at 20 µM. AID 1229, 2008;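 active = diaphorase activity raised at least twofold by the compound at 20 µM; inactive = activation factor below 2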
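Material: purified diaphorase enzyme from Clostridium kluyveri; Also added: 0.114 mM NADH and 0.1 mM resazurin, final amounts; Doses: single compound dose of 20 µM, 1% DMSO final; Times: 16 min enzyme reaction, ambient temperature; Detection: resorufin fluorescence, excitation 544 nm, emission 590 nm; Measure: increased resorufin signal from activators or reducing compounds.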
Diaph inh CS = diaphorase inhibitors and chemical oxidizers, primary screen, counter-screen for diaphorase-coupled primary assays, biochemical, uHTS, resorufin fluorescence. AID 1217, 2008. inhibition, % at 20 µM. diaphorase resazurin-to-resorufin fluorescence, NADH, 16 min; bacterial (C. kluyveri) enzyme, not human. 0.69% of 190,000 active;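 active = primary screen inhibition at 20 µM above a set limit, cut at about 50% in these data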;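 note: plate controls were DMSO with full reaction for no effect and wells lacking NADH for full effect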
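Detection: fluorescence of resorufin formed from resazurin, Ex 544/Em 590 nm; test system: Clostridium kluyveri diaphorase enzyme; amount: 0.14 U/mL diaphorase, enzyme working solution; times: 16-min room-temperature incubation before reading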
G6PDH counter = L. mesenteroides G6PDH inhibitors, counter-screen for G6PDH-coupled screening assays, biochemical, Leuconostoc mesenteroides enzyme | glucose-6-phosphate dehydrogenase [Leuconostoc mesenteroides] | Purified L. mesenteroides G6PDH, diaphorase/resazurin coupled fluorescence, 45 min | inhibition, % at 5 µM | 0.12% of 200,000 active | AID 1020, 2008; in the data active = inhibition above about 50%
PMI act hi M6P = human PMI activators, high substrate, primary screen, biochemical, fluorescence intensity, near-saturating mannose 6-phosphate; Mannose-6-phosphate isomerase (Homo sapiens), P34949; coupled PMI enzyme assay, resazurin fluorescence, 20 min; stronger effect = higher value; 1 = untreated enzyme, 0 = substrate-free blank; activation factor at 20 µM; 0.34% of 190,000 active; AID 1216, 2008;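 active = activation factor of 2 or more at 20 µM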
Target sequence (P34949 whole entry, looked up): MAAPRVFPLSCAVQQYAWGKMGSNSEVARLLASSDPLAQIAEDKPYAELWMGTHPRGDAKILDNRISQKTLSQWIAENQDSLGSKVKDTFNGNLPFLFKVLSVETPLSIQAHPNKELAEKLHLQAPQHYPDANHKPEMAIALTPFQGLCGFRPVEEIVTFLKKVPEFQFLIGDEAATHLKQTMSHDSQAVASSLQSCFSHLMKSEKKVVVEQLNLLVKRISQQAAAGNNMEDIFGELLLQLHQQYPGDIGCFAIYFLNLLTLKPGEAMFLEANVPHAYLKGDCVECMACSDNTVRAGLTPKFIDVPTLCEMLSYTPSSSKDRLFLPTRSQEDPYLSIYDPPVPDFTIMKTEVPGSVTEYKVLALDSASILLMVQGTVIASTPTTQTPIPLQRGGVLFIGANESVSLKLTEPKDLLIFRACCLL
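Test system: human phosphomannose isomerase with PGI, G6PDH, diaphorase coupling enzymes; Amount: PMI at 15 ng/mL final; Reagent: Mannose-6-phosphate 1.0 mM (near-saturating) plus 0.22 mM NADP+; Timing: 20 min, room temperature; Technique: resorufin fluorescence at Ex 544/Em 590 nm; Dosing: 20 µM single dose.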
PMI act = activators of human PMI, primary screen, biochemical, fluorescence intensity, near-Km mannose 6-phosphate; purified human PMI, coupled resazurin fluorescence, 20 min; stronger effect = higher value; 1 = vehicle control, 0 substrate-free wells; 0.005% of 190,000 active; activation factor at 20 µM;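 active = activation factor of 2 or more at 20 µM, relative to plate controls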
* hit, by the source's call.

SMILES	Diaph act CS	Diaph inh CS	G6PDH counter	PMI act hi M6P	PMI act
Cc1ccc(NC(=O)C(C)C(=O)Nc2ccc(C)cc2)cc1	1	-4	5	1.1	1.1
CN1CSC2=C(C#N)C(c3cccc(OCc4ccccc4)c3)CC(=O)N2C1 (stereo unspecified)	0.8	17	14	0.4	0.7
Cc1ccc(NC(=O)CN2C(=O)S/C(=C\c3cc(C)n(-c4cccc(C(=O)O)c4)c3C)C2=O)cc1	0.9	12	17	0.8	0.9
COc1cccc(-c2nc(SCC(=O)Nc3nc(-c4ccccc4)c(C)s3)[nH]c(=O)c2C#N)c1	0.2	81*	8	1	0.9
O=C(CSc1nc2c(cnn2-c2ccc(F)cc2)c(=O)[nH]1)N1CCCc2ccccc21	0.4	63*	0	1	1
CCN(CC)S(=O)(=O)c1ccc(C(=O)N(c2ccc(C)cc2)C2C=CS(=O)(=O)C2)cc1 (stereo unspecified)	1.1	-7	3	1.1	1.2
C=CCN(CC=C)C(=O)c1cc2ccccc2c(=O)o1	1	1	-4	1	1
COc1ccc2c(c1)CC/C(=C\Nc1ccc3c(c1)OCO3)C2=O	0.2	82*	59*	0.2	0.1
CCOC(=O)C1CCCN(Cc2cc(OC)c(O)c(OC)c2)C1 (stereo unspecified)	0.8	22	-41	0.8	0.8
CSc1nc(-c2ccccc2)nc(SC)c1C(C)=O	1	2	4	1	0.9
CC(C)NC[C@@H](O)c1ccc(O)c(O)c1	0.4	62*	63*	0.4	0.3
COc1ccccc1/C=C/C=N/n1c(-c2ccc(C)cc2)n[nH]c1=S	0.7	28	-4	1	1
Cc1nc(C/C(=N\Nc2ccccc2)c2ccc(O)cc2O)cs1	0.7	35	1	2.1*	1.4
N#Cc1c2c(c(-c3ccccc3Cl)[nH]c1=S)CCCC2	0.8	19	-2	2.4*	1.6
O=[N+]([O-])c1cccc(-c2csc(N/N=C/c3cccc(O)c3)n2)c1	0.8	20	3	0.9	1
O=C1C=C(Nc2ccccc2O)c2ccccc2C1=O	0.8	16	56*	0.4	0.7
O=C(Nc1cccn(Cc2c(F)cccc2Cl)c1=O)NC1CCCCC1	1	4	9	0.8	0.9
Fc1ccccc1NC(=S)N1CCN(Cc2ccccc2)CC1	0.9	12	4	0.9	0.9
O=C1CC(=C2c3ccccc3-c3ccccc32)C(=O)N1CCCCN1CCN(c2ccccc2)CC1	1	-3	0	2.1*	1.5
[O-]C1=N/[N+](=C/c2ccc(Cl)cc2)CC1	1.1	-12	5	2*	1.5
Cc1ccc2[nH]c(=O)c3cc(C(=O)N4CCN(C(=O)c5ccco5)CC4)sc3c2c1	0.4	60*	-6	0.9	0.9
Cc1cc2cc(C(c3nnnn3CC3CCCO3)N3CCCc4ccccc43)c(=O)[nH]c2cc1C (stereo unspecified)	0.5	50	22	0.8	0.6
COc1cccc(/C=N/n2c(-c3n[nH]c4c3CCC4)n[nH]c2=S)c1O	0.4	58*	28	0.8	0.8
Cc1nc2sc(C(N)=O)c(N)c2c(C)c1CC(=O)c1ccccc1	1	-1	4	2*	1.7
CC(C)Cn1c(-c2csc3c2CCCC3)n[nH]c1=S	1	1	8	1	0.9
SMILES	Diaph act CS	Diaph inh CS	G6PDH counter	PMI act hi M6P	PMI act
Cc1ccc(S(=O)(=O)N=Nc2c(O)[nH]c3ccccc23)cc1	1.2	-19	-12	2.4*	2.2*
O=C(NNC(=S)NC(=O)c1cccnc1)c1ccc(Cl)cc1	0.6	36	3	1.1	0.8
Cc1onc(C(=O)N2CCC(C(N)=O)CC2)c1-c1ccccc1Cl	0.9	14	1	1	1
Cc1ccc(S(=O)(=O)N2CCCC(C(=O)Nc3ccc(C(=O)O)cc3)C2)cc1Cl (stereo unspecified)	0.9	6	-4	1	1
CN(C)/C=C1\Oc2ccc3ccccc3c2C1=O	0.3	70*	34	0.2	0.1
O=C1Nc2ccccc2N(O)N1c1cc(-c2ccc(Cl)cc2)[nH]n1	0.9	12	3	0.9	1
Cc1ccc(N2NC3(CCN(C(N)=O)CC3)NC2=O)cc1	0.9	13	-2	2.3*	1.6
CC1(C)Cc2c(sc(NC(=S)NC(=O)c3ccccc3)c2C(=O)O)CO1	0.2	78*	9	0.9	0.9
CCn1c(C)nc2cc(C(=O)N/N=C(\C)c3ccccc3O)ccc21	1	-2	0	1.3	1.2
O=C(/C=C/c1ccccc1)NNC(=O)c1cccc(Cl)c1	0.9	11	2	0.8	0.9
Cc1nnc(NC(=O)CSc2ccc3nnc(-c4cccnc4)n3n2)s1	0.9	11	-5	1.1	1.2
COc1cc(/C=C2\SC(=O)N(c3ccc(Cl)cc3)C2=O)cc([N+](=O)[O-])c1O	0.2	82*	5	0.8	0.7
CCCC[n+]1c(C)sc2ccc(C)cc21	0.3	66*	13	0.9	0.4
O=C(c1ccccc1)c1coc2c1C(=O)c1ccccc1C2=O	1.2	-16	53*	0.7	1.4
O=C(Nc1cc(Sc2nc3ccccc3s2)cc([N+](=O)[O-])c1)c1cccc(F)c1F	0.9	12	-23	0.9	0.8
Cc1c2cc(O)c(=O)cc-2oc2cc(O)c(O)cc12	0.2	80*	18	0.7	0.5
O=c1c2sc3ccccc3c2[nH]c(=S)n1CCN1CCOCC1	0.4	56*	0	0.9	0.8
O=C(O)c1ccc(N2C(=O)/C(=C/c3ccc(-c4ccc([N+](=O)[O-])cc4)o3)C=C2c2ccccc2)cc1	0.4	57*	2	1.3	1.2
O=C(N/N=C/c1ccc(-c2cccc([N+](=O)[O-])c2)o1)[C@H]1C[C@@H]1c1ccccc1	0.8	24	4	0.9	1
O=C(O)c1ccccc1C(=O)NNc1ccc(Cl)cc1	1	4	2	2.4*	1.6
CC(C)(C)C1CCC(=NNC(=O)C(=O)NCc2cccnc2)CC1 (stereo unspecified)	1	1	6	0.9	1
COc1ccc(CCN(C)Cc2ccc(OC)c(OCc3ccccc3)c2)cc1OC	0.9	13	3	1.1	0.8

Source: PubChem
